Hits are enriched below; roughly 2.5% of the tested compounds scored in any of these assays.
SENP8 block-1: SENP8 (human) protease inhibition | inhibition, % at 20 µM | 360,000 tested, 0.64% active | recombinant SENP8, Nedd8 substrate fluorescence | AID 602440 | Q96LD8; in the data active = inhibition mostly above about 40%, no sharp cut-off; inactive = mostly below about 27%
SENP8 block-2: SENP8 protease inhibition; Q96LD8; purified SENP8, Z-RLRGG-aminoluciferin cleavage, luminescence; inhibition, % at 10 µM; 330,000 tested, 1.2% active; in the data active = inhibition above about 50%
SENP1 inh: SENP1 (human) catalytic domain inhibition | inhibition, % at 10 µM | 360,000 tested, 0.21% active | recombinant SENP1 catalytic domain, CyPet-SUMO1-YPet FRET cleavage;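 active = inhibition at least 30% at 10 µM, raw YFP signal under a set limit, fluorescence ratio 0.5 to 1.5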
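Test system: human SENP1 catalytic domain; medium: Tris pH 8 buffer plus EDTA, NaCl, BME, BSA, NP40, catalase; incubation: 50 min reaction at room temperature; technique: FRET, CFP and YFP emission; controls: no-enzyme low control and enzyme-plus-DMSO high control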
SENP6 inh: SENP6 protease inhibition | Q9GZR1 | Recombinant SENP6 catalytic domain, aminoluciferin luminescence | inhibition, % at 10 µM | 330,000 tested, 1.8% active;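 active = inhibition above about 50% at the single tested dose, limit read from the data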
SENP7 block: blocks the human protease SENP7; recombinant SENP7, Z-RLRGG-aminoluciferin luminescence, 40 min; inhibition, % at 5 µM; AID 434973; 330,000 tested, 1.5% active;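 active = inhibition above about 50% at the single test dose, limit read from the data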
Target sequence (Q9BQF6 706-1050 limits assumed): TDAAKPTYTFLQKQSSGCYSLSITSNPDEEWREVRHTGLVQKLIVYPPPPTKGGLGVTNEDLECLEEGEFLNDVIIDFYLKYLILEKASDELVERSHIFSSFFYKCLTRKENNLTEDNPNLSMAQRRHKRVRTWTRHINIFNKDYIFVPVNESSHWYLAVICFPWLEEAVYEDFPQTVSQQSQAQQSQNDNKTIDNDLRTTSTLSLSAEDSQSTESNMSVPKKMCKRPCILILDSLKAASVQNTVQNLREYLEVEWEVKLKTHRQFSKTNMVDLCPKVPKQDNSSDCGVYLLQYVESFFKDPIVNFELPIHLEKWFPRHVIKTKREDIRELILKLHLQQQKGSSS
SENP8 confirm: human SENP8 inhibition, confirmed; shares compounds with SENP7 block; Recombinant SENP8, Z-RLRGG-aminoluciferin luminescence, 60 min; inhibition, % at 12.5 µM; 6,200 tested, 40% active; AID 488912;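 active = mean inhibition across replicates above about 50%, limit read from the data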
SENP6 confirm: human SENP6 inhibition, confirmed; shares compounds with SENP7 block; recombinant SENP6, Z-RLRGG-aminoluciferin luminescence; inhibition, % at 12.5 µM; 6,200 tested, 58% active
SENP7 conf: human SENP7 inhibition, confirmed; AID 488917; 6,200 tested, 69% active; inhibition, % at 12.5 µM; shares compounds with SENP7 block; recombinant SENP7, Z-RLRGG-aminoluciferin luminescence, 40 min
Casp3 SENP sel: caspase-3 inhibition (SENP selectivity assay) | purified caspase-3, Z-DEVD-aminoluciferin luminescence, 60 min | 6,200 tested, 60% active | inhibition, % at 12.5 µM | AID 488918 | shares compounds with SENP7 block;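 active = mean inhibition above about 50%, limit read from the data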
SENP luc ctr: interferes with luciferase luminescence in SENP counter-screen; 6,200 tested, 39% active; Pre-incubated SENP8/Z-RLRGG-aminoluciferin, luciferase luminescence interference; inhibition, % at 12.5 µM; shares compounds with SENP7 block; AID 488919;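 active = mean inhibition above about 50% when retested at one dose, limit read from the data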
Large screens that a line does not name were inactive (follow-up assays come after a bar, where shown).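 Rule for the calls, unless noted: active = mean inhibition above about 50% in the one-dose retest (limit read from the data); inactive = the rest.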

COc1ccccc1NC1=C(N2CCCCC2)C(=O)c2ccccc2C1=O	SENP8 block-1 88, SENP8 block-2 73, SENP6 inh 74 | SENP8 confirm inactive | SENP6 confirm 91 | SENP7 conf 72 | Casp3 SENP sel 97 | SENP luc ctr inactive
COc1ccc(CNC(=O)C[C@@H]2C[C@H]3c4cc(NC(=O)C5CCC5)ccc4O[C@H]3[C@@H](CO)O2)cc1	none (no result: SENP8 block-2, SENP6 inh, SENP7 block)
O=C(O)c1cc(/C=C/c2ccc(N3CCOCC3)cc2)nc2ccccc12	SENP8 block-2 70, SENP7 block 69 | SENP8 confirm 79 | SENP6 confirm 78 | SENP7 conf 96 | Casp3 SENP sel 90 | SENP luc ctr 83
N/C(Cc1cccc2ccccc12)=N\OC(=O)c1cccs1	none
Cc1sc2nc(-c3ccco3)oc(=O)c2c1C	none
Cc1ccc(-n2c(SCC(=O)NC3CCS(=O)(=O)C3)nc3ccccc3c2=O)cc1C (centres undefined)	none
O=C(O)c1cccc(NC2=C(N3CCOCC3)C(=O)c3ccccc3C2=O)c1	SENP8 block-1 59, SENP8 block-2 57, SENP6 inh 75 | SENP8 confirm 69 | SENP6 confirm 81 | SENP7 conf 60 | Casp3 SENP sel 64 | SENP luc ctr inactive
Cc1ccc2oc(-c3ccccc3)nc2c1	SENP8 block-2 88, SENP6 inh 95, SENP7 block 93 | SENP8 confirm inactive | SENP6 confirm 75 | SENP7 conf 100 | Casp3 SENP sel inactive | SENP luc ctr inactive
c1ccc(-c2nc(-c3ccc(-c4ccon4)s3)no2)cc1	SENP6 inh 55, SENP7 block 80 | SENP8 confirm inactive | SENP6 confirm inactive | SENP7 conf inactive | Casp3 SENP sel inactive | SENP luc ctr inactive
CCCCc1cc(=O)oc2cc(C)cc(OCC(=O)Nc3ccccn3)c12	SENP6 inh 53 | SENP8 confirm inactive | SENP6 confirm inactive | SENP7 conf 68 | Casp3 SENP sel 76 | SENP luc ctr 53
COc1ccc(N=CC2=C(O)c3ccccc3C2=O)cc1	SENP8 block-1 46, SENP8 block-2 93, SENP6 inh 95, SENP7 block 99 | SENP8 confirm inactive | SENP6 confirm 67 | SENP7 conf inactive | Casp3 SENP sel 89 | SENP luc ctr inactive
C=CCn1c(=O)c2ccccc2n2c(SCC(=O)NCC)nnc12	none
Oc1ccc(/C=N/Nc2cccc(Cl)n2)c(O)c1	SENP8 block-2 97, SENP6 inh 97, SENP7 block 98 | SENP8 confirm 99 | SENP6 confirm 99 | SENP7 conf 102 | Casp3 SENP sel 96 | SENP luc ctr 98
COC(=O)c1c(NC(=O)c2ccc(C)o2)sc2c1CCCCC2	none
O=C(/C=C/c1cccc(F)c1)N1CCc2ccccc21	SENP8 block-2 72, SENP6 inh 74, SENP7 block 95 | SENP8 confirm inactive | SENP6 confirm inactive | SENP7 conf inactive | Casp3 SENP sel inactive | SENP luc ctr inactive
CCC(=O)N=c1sc2c(OC)ccc(OC)c2n1C	none
CC(=O)c1cccc(N/C=C\C(=O)c2ccc(C)cc2)c1	none (no result: SENP8 block-2, SENP6 inh, SENP7 block)
CCCCc1ccc(NC(=O)Nc2cccnc2)cc1	SENP8 block-2 51, SENP6 inh 74, SENP7 block 58 | SENP8 confirm 63 | SENP6 confirm 67 | SENP7 conf 84 | Casp3 SENP sel inactive | SENP luc ctr inactive
Cc1ccc(Cl)cc1N1CCN(S(C)(=O)=O)CC1	SENP7 block 66.7 | SENP8 confirm inactive | SENP6 confirm inactive | SENP7 conf inactive | Casp3 SENP sel inactive | SENP luc ctr inactive
